According to ChEMBL document CHEMBL4321820, “Identification and Optimization of Mechanism-Based Fluoroallylamine Inhibitors of Lysyl Oxidase-like 2/3” (J Med Chem, 2019):
Calls of active or inactive are those of the source. No cut-off for these calls is given here.

Assays:
[1] = system: Mus musculus; test: Antifibrotic activity in CCl4-induced BALB/c mouse model of liver fibrosis assessed as reduction in liver fibrosis area at 5 mg/kg, po administered once daily at week 4 to 6 by picro-sirius red staining based microscopy; assay type: functional, organism-based
Procedure, shortened: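 Female BALB/c mice given CCl4 i.p. (1 mL/kg of 25% CCl4 in olive oil) twice weekly for 6 weeks; sacrificed 48 h after last dose. Test articles oral, once daily: prophylactic weeks 1-6 or therapeutic weeks 4-6; imatinib control 50 mg/kg daily weeks 1-6. One formalin-fixed liver lobe stained for Picro Sirius Red and α-SMA; fibrotic area as % of total liver area; mean ± SEM, one-way ANOVA with Dunnett's test.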

[2] = system: Mus musculus; test: Effect on plasma AST level in CCl4-induced BALB/c mouse model of liver fibrosis at 5 to 15 mg/kg, po administered once daily at week 4 to 6; assay type: ADME, organism-based; details: in vivo
Procedure, shortened: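 CCl4 liver fibrosis in female BALB/c mice: CCl4 i.p. (1 mL/kg 25% in olive oil) twice weekly for 6 weeks, sacrifice 48 h after final injection. Oral once-daily dosing weeks 1-6 or weeks 4-6; imatinib 50 mg/kg daily weeks 1-6. ALT and AST measured in plasma.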

[3] = Oral bioavailability in mouse; assay type: ADME, organism-based; details: in vivo
[4] = Oral bioavailability in rat; assay type: ADME, organism-based; details: in vivo
[5] = Protein binding in rat plasma; assay type: ADME, cell-free; details: read-out: PPB (converted)
[6] = Stability in human microsomes assessed as half life; assay type: ADME, Microsome
[7] = Protein binding in dog plasma; assay type: ADME, cell-free, Canis lupus familiaris; details: read-out: PPB (converted)
[8] = molecular target: T1, Lysyl oxidase homolog 2 (Rattus norvegicus, UniProt B5DF27); test: Inhibition of recombinant rat LOLX2 using putrescine as substrate preincubated with enzyme for 30 mins followed by substrate addition and measured every 2.5 mins for 30 mins by Amplex-Red oxidation assay
T1 sequence (B5DF27 whole entry): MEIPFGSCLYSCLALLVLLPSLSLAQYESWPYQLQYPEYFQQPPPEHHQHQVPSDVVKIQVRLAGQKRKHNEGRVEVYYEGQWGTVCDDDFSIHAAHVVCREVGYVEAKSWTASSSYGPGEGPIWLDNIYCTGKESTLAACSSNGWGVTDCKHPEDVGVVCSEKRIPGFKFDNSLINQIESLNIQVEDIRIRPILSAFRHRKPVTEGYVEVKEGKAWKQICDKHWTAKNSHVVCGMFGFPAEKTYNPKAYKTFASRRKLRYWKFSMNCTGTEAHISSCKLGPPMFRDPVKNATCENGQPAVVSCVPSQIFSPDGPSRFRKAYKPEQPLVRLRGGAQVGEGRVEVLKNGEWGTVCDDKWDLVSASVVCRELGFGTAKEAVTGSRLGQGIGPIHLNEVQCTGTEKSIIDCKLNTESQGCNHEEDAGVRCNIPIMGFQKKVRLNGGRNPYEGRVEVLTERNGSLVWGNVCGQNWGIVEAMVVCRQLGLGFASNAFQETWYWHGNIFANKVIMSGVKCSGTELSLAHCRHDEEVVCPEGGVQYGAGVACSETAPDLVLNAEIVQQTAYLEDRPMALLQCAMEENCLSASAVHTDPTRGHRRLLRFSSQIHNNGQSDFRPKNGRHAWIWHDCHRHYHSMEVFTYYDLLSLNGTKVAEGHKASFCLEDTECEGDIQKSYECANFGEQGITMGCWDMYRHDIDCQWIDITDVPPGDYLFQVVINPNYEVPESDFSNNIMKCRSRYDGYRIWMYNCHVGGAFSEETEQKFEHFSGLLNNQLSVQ

[9] = molecular target: T2, Lysyl oxidase homolog 2 (Homo sapiens, UniProt Q9Y4K0); test: Substrate activity at recombinant human C-terminal His-tagged […] (1-774 residues) expressed in mouse myeloma cells assessed as oxidative turnover at 30 uM measured after 30 mins by horseradish peroxidase-coupled amplex red reagent-based fluorescence assay relative to DMSO; assay type: ADME, cell-based; details: 0.5 h
T2 sequence (Q9Y4K0 whole entry): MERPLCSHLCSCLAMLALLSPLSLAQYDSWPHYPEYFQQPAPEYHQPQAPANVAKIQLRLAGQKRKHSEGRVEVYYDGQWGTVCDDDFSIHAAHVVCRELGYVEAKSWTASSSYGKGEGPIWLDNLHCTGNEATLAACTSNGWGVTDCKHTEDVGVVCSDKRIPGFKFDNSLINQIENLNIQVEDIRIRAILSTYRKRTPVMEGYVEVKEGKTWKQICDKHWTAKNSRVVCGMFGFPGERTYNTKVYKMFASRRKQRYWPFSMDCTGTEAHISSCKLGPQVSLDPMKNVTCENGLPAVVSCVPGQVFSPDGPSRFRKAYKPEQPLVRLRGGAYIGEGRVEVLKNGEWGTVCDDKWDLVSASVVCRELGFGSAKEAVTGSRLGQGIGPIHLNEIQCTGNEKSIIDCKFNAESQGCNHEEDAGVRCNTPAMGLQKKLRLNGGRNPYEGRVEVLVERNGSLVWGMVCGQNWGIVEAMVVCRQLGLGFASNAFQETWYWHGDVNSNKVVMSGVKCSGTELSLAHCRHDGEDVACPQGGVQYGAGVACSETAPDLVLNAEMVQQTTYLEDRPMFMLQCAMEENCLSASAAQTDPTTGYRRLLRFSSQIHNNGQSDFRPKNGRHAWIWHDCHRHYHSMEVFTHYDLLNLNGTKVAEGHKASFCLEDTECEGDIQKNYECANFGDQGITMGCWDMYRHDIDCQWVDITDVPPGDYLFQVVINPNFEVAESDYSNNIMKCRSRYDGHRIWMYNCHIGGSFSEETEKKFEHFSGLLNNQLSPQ
Procedure, shortened: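 LOXL2 incubated with compound, no substrate present. Hydrogen peroxide generation read by Amplex Red/HRP fluorescence (ex 565, em 590 nm). Oxidative turnover at 30 min expressed relative to DMSO.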

[10] = molecular target: T2, Lysyl oxidase homolog 2; test: Inhibition of recombinant human LOXL2 assessed as inhibition of collagen cross linking compound replenishment for 5 days and measured on day 7 by UPLC-ESI-MS/MS analysis
[11] = Stability in human plasma assessed as half life; assay type: ADME, cell-free

| SMILES | inhibition [1] | Activity [2] | bioavailability [3] | bioavailability [4] | fraction unbound [5] | half-life [6] | fraction unbound [7] | IC50 [8] | fold change (FC) [9] | IC50 [10] | half-life [11] |
| --- | --- | --- | --- | --- | --- | --- | --- | --- | --- | --- | --- |
| CCOC(=O)c1ccc2c(c1)c(-c1cccc(S(=O)(=O)N(C)C)c1)c(C)n2C/C(F)=C/CN.Cl | Active | Non-Toxic | – | – | – | – | – | – | – | – | – |
| Cc1c(-c2cccc(S(=O)(=O)N(C)C)c2)c2cc(C(=O)O)ccc2n1C/C(F)=C/CN.Cl | – | – | < 1% | < 1% | 0.12 | > 90 min | 0.14 | 6 nM | 1 | 13 nM | > 120 min |
